Results taken from ChEMBL document CHEMBL3525963, “Tissue distribution and elimination of [14C]apixaban in rats” (Drug Metab Dispos, 2011).

Key:
Settings in all cases: in vivo
Lung = assay: Biodistribution in male Sprague-Dawley rat lung at 5 mg/kg, po administered as single dose measured after 0.5 hrs; format: ADME, organism-based; parameters: dose 5 mg/kg, dosed compound name [14C]-apixaban, route oral
In short: (§1)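 [14C]apixaban (1.0 mg/mL, 20 μCi/mL) in 0.5% Tween 80 in Labrafil, given by oral gavage at 100 μCi/kg to male rats (225-252 g) fasted overnight through 4 h post-dose. One rat per time point. Carcasses frozen in hexane/dry ice and cut into 40 µm sagittal sections. QWBA read on phosphor plates against [14C]glucose standards, reported as µg eq/g. LLOQ 0.037 µg eq/g.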

Blood [1] = assay: Biodistribution in male Sprague-Dawley rat blood at 5 mg/kg, po administered as single dose measured after 1 hr; format: ADME, organism-based; parameters: dose 5 mg/kg, dosed compound name [14C]-apixaban, route oral
In short: (§2)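 [¹⁴C]Apixaban given by oral gavage at 5 mg/kg (100 μCi/kg) in 0.5% Tween 80 in Labrafil (1.0 mg/mL dosing solution) to rats fasted overnight through 4 h post-dose. One rat per time point; carcass frozen in hexane/dry ice. Quantitative whole-body autoradiography used 40 µm sagittal sections and a phosphor imaging plate calibrated with [¹⁴C]glucose standards (0.001–6.5 μCi/g). Read-out in µg eq apixaban/g; LLOQ 0.037 μg eq/g.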

Blood [2] = assay: Biodistribution in male Sprague-Dawley rat blood at 5 mg/kg, po administered as single dose measured after 24 hrs; format: ADME, organism-based; parameters: dose 5 mg/kg, dosed compound name [14C]-apixaban, route oral
In short: (§3)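 Fasted male SD rats (225-252 g) each received one oral gavage dose of [14C]apixaban, 5 mg/kg (100 μCi/kg), in 0.5% Tween 80/Labrafil vehicle. One rat was killed per time point, from 0.5 to 168 h. Frozen carcasses were cut into 40 µm sagittal whole-body sections and read by QWBA phosphor imaging against [14C]glucose calibrants. Results are in µg apixaban eq/g; BLQ <0.037 µg eq/g.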

Blood [3] = assay: Biodistribution in female Sprague-Dawley rat blood at 5 mg/kg, po administered as single dose measured after 72 hrs; format: ADME, organism-based; parameters: dose 5 mg/kg, dosed compound name [14C]-apixaban, route oral
In short: (§4)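 Quantitative whole-body autoradiography was run after a single 5 mg/kg (100 μCi/kg) oral gavage to fasted female or pregnant SD rats, one rat per time point. Carcasses were frozen in hexane/dry ice, and 40 µm sagittal sections were dried at −20°C for at least 48 h. Sections were exposed to a phosphor plate alongside [14C]glucose standards (0.001–6.5 µCi/g). Results are µg eq/g, with LLOQ 0.037 µg eq/g.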

Harderian gland [4] = assay: Biodistribution in female Sprague-Dawley rat harderian gland at 5 mg/kg, po administered as single dose measured after 24 hrs; format: ADME, organism-based; parameters: dose 5 mg/kg, dosed compound name [14C]-apixaban, route oral; in short: as §4
Rattus norvegicus [5] = assay: Biodistribution in female Sprague-Dawley rat brown fat at 5 mg/kg, po administered as single dose measured after 24 hrs; format: ADME, organism-based, Brown adipose tissue; parameters: dose 5 mg/kg, dosed compound name [14C]-apixaban, route oral; in short: as §4
Harderian gland [6] = assay: Biodistribution in female Sprague-Dawley rat harderian gland at 5 mg/kg, po administered as single dose measured after 8 hrs; format: ADME, organism-based; parameters: dose 5 mg/kg, dosed compound name [14C]-apixaban, route oral; in short: as §2
Rattus norvegicus [7] = assay: Biodistribution in female Sprague-Dawley rat salivary gland at 5 mg/kg, po administered as single dose measured after 0.5 hrs; format: ADME, organism-based; parameters: dose 5 mg/kg, dosed compound name [14C]-apixaban, route oral
In short: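 [14C]apixaban (20 μCi/mL in dosing solution) in 0.5% Tween 80 in Labrafil given by oral gavage to fasted female rats, 206-213 g, at 100 μCi/kg. One rat per time point was euthanized and snap-frozen. Sagittal 40 µm whole-body sections were read by QWBA phosphor imaging against [14C]glucose standards. Results are in µg eq apixaban/g, with LLOQ 0.037 μg eq/g.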

Rattus norvegicus [8] = assay: Biodistribution in male Sprague-Dawley rat kidney cortex at 5 mg/kg, po administered as single dose measured after 72 hrs; format: ADME, organism-based; parameters: dose 5 mg/kg, dosed compound name [14C]-apixaban, route oral; in short: as §3
Thymus [9] = assay: Biodistribution in male Sprague-Dawley rat thymus at 5 mg/kg, po administered as single dose measured after 1 hr; format: ADME, organism-based; parameters: dose 5 mg/kg, dosed compound name [14C]-apixaban, route oral
Adrenal gland [10] = assay: Biodistribution in male Sprague-Dawley rat adrenal gland at 5 mg/kg, po administered as single dose measured after 4 hrs; format: ADME, organism-based; parameters: dose 5 mg/kg, dosed compound name [14C]-apixaban, route oral; in short: as §2
Heart = assay: Biodistribution in male Sprague-Dawley rat heart at 5 mg/kg, po administered as single dose measured after 4 hrs; format: ADME, organism-based; parameters: dose 5 mg/kg, dosed compound name [14C]-apixaban, route oral; in short: as §1
Rattus norvegicus [11] = assay: Biodistribution in pregnant Sprague-Dawley rat kidney cortex at 5 mg/kg, po administered as single dose measured after 8 hrs; format: ADME, organism-based; parameters: dose 5 mg/kg, dosed compound name [14C]-apixaban, route oral
Liver [12] = assay: Biodistribution in pregnant Sprague-Dawley rat liver at 5 mg/kg, po administered as single dose measured after 8 hrs; format: ADME, organism-based; parameters: dose 5 mg/kg, dosed compound name [14C]-apixaban, route oral
Thymus [13] = assay: Biodistribution in pregnant Sprague-Dawley rat thymus at 5 mg/kg, po administered as single dose measured after 8 hrs; format: ADME, organism-based; parameters: dose 5 mg/kg, dosed compound name [14C]-apixaban, route oral
Brain [14] = assay: Biodistribution in pregnant Sprague-Dawley rat brain at 5 mg/kg, po administered as single dose measured after 24 hrs; format: ADME, organism-based; parameters: dose 5 mg/kg, dosed compound name [14C]-apixaban, route oral
In short: (§5)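 Fasted pregnant SD rats (n=6, 270-319 g) each received one oral gavage dose of [14C]apixaban, 5 mg/kg (100 μCi/kg), in 0.5% Tween 80/Labrafil. One rat was killed at each of 0.5, 1, 4, 8, 24 and 48 h. Carcasses were frozen in hexane/dry ice, cut into 40 µm sagittal sections, exposed to phosphor plates and quantified against [14C]glucose standards as µg eq/g. LLOQ was 0.037 µg eq/g.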

Liver [15] = assay: Biodistribution in pregnant Sprague-Dawley rat liver at 5 mg/kg, po administered as single dose measured after 24 hrs; format: ADME, organism-based; parameters: dose 5 mg/kg, dosed compound name [14C]-apixaban, route oral
Blood [16] = assay: AUC (0 to infinity) in lactating Sprague-Dawley rat blood at 5 mg/kg, po administered as single dose; format: ADME, organism-based; parameters: time infinity, dose 5 mg/kg, dosed compound name [14C]-apixaban, route oral
[17] = Drug level in lactating Sprague-Dawley rat milk at 5 mg/kg, po administered as single dose after 6 hrs; format: ADME, organism-based; parameters: dose 5 mg/kg, dosed compound name [14C]-apixaban, route oral
Adrenal gland [18] = assay: Biodistribution in pregnant Sprague-Dawley rat adrenal gland at 5 mg/kg, po administered as single dose measured after 48 hrs; format: ADME, organism-based; parameters: dose 5 mg/kg, dosed compound name [14C]-apixaban, route oral; in short: as §5
Brain [19] = assay: Biodistribution in pregnant Sprague-Dawley rat brain at 5 mg/kg, po administered as single dose measured after 48 hrs; format: ADME, organism-based; parameters: dose 5 mg/kg, dosed compound name [14C]-apixaban, route oral; in short: as §5
Rattus norvegicus [20] = assay: Biodistribution in pregnant Sprague-Dawley rat brown fat at 5 mg/kg, po administered as single dose measured after 48 hrs; format: ADME, organism-based, Brown adipose tissue; parameters: dose 5 mg/kg, dosed compound name [14C]-apixaban, route oral; in short: as §5
Rattus norvegicus [21] = assay: Biodistribution in fetal blood of pregnant Sprague-Dawley rat at 5 mg/kg, po administered as single dose measured after 48 hrs; format: ADME, organism-based; parameters: dose 5 mg/kg, dosed compound name [14C]-apixaban, route oral; in short: as §4
[22] = Drug metabolism in Sprague-Dawley rat milk assessed as apixaban level at 5 mg/kg, po after 1 to 24 hrs by HPLC method; format: ADME, organism-based; parameters: dose 5 mg/kg, dosed compound name [14C]-apixaban, route oral
In short: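 After a 5 mg/kg oral dose, samples were radioprofiled by HPLC. The column was C18 with a 0.4% formic acid (pH 3.2)/acetonitrile gradient at 0.7 mL/min. Fractions were collected every 0.25 min and counted for radioactivity. Peaks were identified by ESI LC/MS/MS against synthetic standards. Milk was taken at 1, 6, 12 and 24 h.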

Liver [23] = assay: Biodistribution in female Sprague-Dawley rat liver at 5 mg/kg, po administered as single dose measured after 1 hr; format: ADME, organism-based; parameters: dose 5 mg/kg, dosed compound name [14C]-apixaban, route oral; in short: as §4
Brain [24] = assay: Biodistribution in female Sprague-Dawley rat brain at 5 mg/kg, po administered as single dose measured after 1 hr; format: ADME, organism-based; parameters: dose 5 mg/kg, dosed compound name [14C]-apixaban, route oral
In short: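 [14C]Apixaban (1.0 mg/mL, 20 μCi/mL in 0.5% Tween 80 in Labrafil) given as a single oral gavage of 5 mg/kg (100 μCi/kg) to fasted female SD rats, one rat per time point. Carcasses were frozen in hexane/dry ice and cut into 40 µm sagittal sections for QWBA against [14C]glucose standards. Brain radioactivity is reported as µg eq/g, with LLOQ 0.037 µg eq/g.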

Radiolabel recovery (Lung): 0.57 ugequiv/g
Radiolabel recovery (Blood [1]): 1.18 ugequiv/g
Radiolabel recovery (Blood [3]): Not detected assumed BLQ
Radiolabel recovery (Harderian gland [4]): Not detected assumed BLQ
Radiolabel recovery (Rattus norvegicus [5]): Not detected assumed BLQ
Radiolabel recovery (Harderian gland [6]): 0.22 ugequiv/g
Radiolabel recovery (Rattus norvegicus [7]): 0.28 ugequiv/g
Radiolabel recovery (Rattus norvegicus [8]): Not detected assumed BLQ
Radiolabel recovery (Thymus [9]): 0.46 ugequiv/g
Radiolabel recovery (Adrenal gland [10]): 0.76 ugequiv/g
Radiolabel recovery (Heart): 0.45 ugequiv/g
Radiolabel recovery (Rattus norvegicus [11]): 0.21 ugequiv/g
Radiolabel recovery (Liver [12]): 0.65 ugequiv/g
Radiolabel recovery (Thymus [13]): 0.05 ugequiv/g
Radiolabel recovery (Brain [14]): Not detected assumed BLQ
Radiolabel recovery (Liver [15]): 0.12 ugequiv/g
AUC (Blood [16]): 1960 ngequiv.hr/g
Radiolabel recovery [17]: 8.92 µg/mL
Radiolabel recovery (Brain [19]): Not detected assumed BLQ
Radiolabel recovery (Rattus norvegicus [20]): Not detected assumed BLQ
Radiolabel recovery (Rattus norvegicus [21]): Not detected assumed BLQ
Compound recovery [22]: > 96%
Radiolabel recovery (Liver [23]): 4.31 ugequiv/g
Radiolabel recovery (Brain [24]): < 0.037 ugequiv/g
Compound: COc1ccc(-n2nc(C(N)=O)c3c2C(=O)N(c2ccc(N4CCCC[14C]4=O)cc2)CC3)cc1
Radiolabel recovery (Blood [2]): Not sampled as not visualised in autoradiograph
Radiolabel recovery (Adrenal gland [18]): Not sampled as not visualised in autoradiograph
